Data reported in ChEMBL document CHEMBL1255255, “Highly variable penicillin resistance determinants PBP 2x, PBP 2b, and PBP 1a in isolates of two Streptococcus pneumoniae clonal groups, Poland 23F-16 and Poland 6B-20” (2008).
Positions count from the first letter of the chain named. ≈ marks a conversion by molar mass, not a printed value. Calls of active or inactive are those of the source. The rule behind the calls is not given here.

Key:
[1] = molecular target: T1, Penicillin-binding protein 1A (Streptococcus pneumoniae serotype 4 (strain ATCC BAA-334 / TIGR4)) (UniProt Q04707); assay: Binding affinity to PBP 1a in Streptococcus pneumoniae isolate k-637 at 1.1 ng/ml to 1.1 ug /ml
T1 sequence (whole entry): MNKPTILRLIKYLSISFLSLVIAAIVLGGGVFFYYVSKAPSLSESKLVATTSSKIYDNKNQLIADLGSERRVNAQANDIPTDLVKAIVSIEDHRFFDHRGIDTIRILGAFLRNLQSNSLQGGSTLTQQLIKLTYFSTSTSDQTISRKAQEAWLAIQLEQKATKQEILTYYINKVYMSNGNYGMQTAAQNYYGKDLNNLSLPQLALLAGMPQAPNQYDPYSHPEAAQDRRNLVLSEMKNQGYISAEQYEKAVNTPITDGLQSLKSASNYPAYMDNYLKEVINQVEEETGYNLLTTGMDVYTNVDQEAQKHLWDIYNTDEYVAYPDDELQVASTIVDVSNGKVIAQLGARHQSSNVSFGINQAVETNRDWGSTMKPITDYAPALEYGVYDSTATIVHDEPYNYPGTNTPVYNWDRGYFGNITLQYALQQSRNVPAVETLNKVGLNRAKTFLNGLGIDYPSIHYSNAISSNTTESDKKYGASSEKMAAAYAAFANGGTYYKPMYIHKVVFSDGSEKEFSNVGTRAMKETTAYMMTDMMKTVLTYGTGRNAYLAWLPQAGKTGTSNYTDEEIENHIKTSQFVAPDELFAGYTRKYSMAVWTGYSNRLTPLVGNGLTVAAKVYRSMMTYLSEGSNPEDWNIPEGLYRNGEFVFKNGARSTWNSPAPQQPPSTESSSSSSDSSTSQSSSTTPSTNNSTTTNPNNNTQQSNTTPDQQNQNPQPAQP
Summary of the method: (§1)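 Cells grown at 37°C without aeration in C medium with 0.2% yeast extract, monitored by nephelometry, harvested at 80 to 100 nephelometry units and resuspended in 20 mM sodium phosphate (pH 7.2) with 0.2% Triton X-100. Lysate aliquots labeled with decreasing Bocillin FL (1.1, 0.36, 0.11, 0.036 μg/ml, onward) for 30 min at 37°C. PBPs were resolved by SDS-PAGE (7.5% resolving gel) and read by fluorescence imaging.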

[2] = molecular target: T2, Penicillin-binding protein 2X (Streptococcus pneumoniae R6) (UniProt P59676); assay: Binding affinity to PBP 2x in Streptococcus pneumoniae R6 at 1.1 ng/ml to 1.1 ug /ml; summary of the method: as §1
T2 sequence (whole entry): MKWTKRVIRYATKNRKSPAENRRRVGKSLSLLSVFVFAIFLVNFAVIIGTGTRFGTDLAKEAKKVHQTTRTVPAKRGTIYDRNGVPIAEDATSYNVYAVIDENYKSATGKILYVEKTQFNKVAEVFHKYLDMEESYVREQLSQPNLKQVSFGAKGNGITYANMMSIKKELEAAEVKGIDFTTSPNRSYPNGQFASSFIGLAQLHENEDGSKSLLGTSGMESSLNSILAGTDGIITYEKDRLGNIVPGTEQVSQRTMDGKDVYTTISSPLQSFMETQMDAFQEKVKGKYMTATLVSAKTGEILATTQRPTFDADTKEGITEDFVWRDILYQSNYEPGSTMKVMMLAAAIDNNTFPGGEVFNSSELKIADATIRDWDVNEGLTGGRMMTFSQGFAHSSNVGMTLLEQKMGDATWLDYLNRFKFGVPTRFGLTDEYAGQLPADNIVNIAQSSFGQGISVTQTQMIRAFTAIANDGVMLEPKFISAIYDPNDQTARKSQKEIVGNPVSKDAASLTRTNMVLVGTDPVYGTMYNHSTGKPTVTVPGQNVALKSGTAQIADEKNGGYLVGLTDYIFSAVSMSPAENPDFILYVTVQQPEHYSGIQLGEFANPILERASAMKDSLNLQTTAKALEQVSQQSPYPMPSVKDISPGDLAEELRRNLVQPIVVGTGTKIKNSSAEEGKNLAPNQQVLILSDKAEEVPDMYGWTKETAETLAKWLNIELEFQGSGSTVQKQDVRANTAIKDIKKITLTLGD

[3] = molecular target: T3, Penicillin-binding protein 2x (Streptococcus pneumoniae serotype 4 (strain ATCC BAA-334 / TIGR4)) (UniProt P14677); assay: Binding affinity to PBP 2x in Streptococcus pneumoniae isolate k-421 at 1.1 ng/ml to 1.1 ug /ml; summary of the method: as §1
T3 sequence (whole entry): T2 sequence (whole entry) with M385T

[4] = molecular target: T3, Penicillin-binding protein 2x (Streptococcus pneumoniae serotype 4 (strain ATCC BAA-334 / TIGR4)); assay: Binding affinity to PBP 2x in Streptococcus pneumoniae isolate 909 at 1.1 ng/ml to 1.1 ug /ml; summary of the method: as §1
Streptococcus pneumoniae [5] = assay: Antimicrobial activity against Streptococcus pneumoniae ATCC BAA-343; assay type: functional
Streptococcus pneumoniae [6] = assay: Antimicrobial activity against Streptococcus pneumoniae isolate k-637 obtained from CSF of patient; assay type: functional
Streptococcus pneumoniae [7] = assay: Antimicrobial activity against Streptococcus pneumoniae isolate 2904 obtained from blood of patient; assay type: functional
Streptococcus pneumoniae [8] = assay: Antimicrobial activity against Streptococcus pneumoniae isolate k-598 obtained from bronchoalveolar lavage fluid of patient; assay type: functional; conditions: Lung
Streptococcus pneumoniae [9] = assay: Antimicrobial activity against Streptococcus pneumoniae isolate 187 obtained from bronchoalveolar lavage fluid of patient; assay type: functional; conditions: isolate 187, Lung
Streptococcus pneumoniae [10] = assay: Antimicrobial activity against Streptococcus pneumoniae isolate 909 obtained from bronchoalveolar lavage fluid of patient; assay type: functional; conditions: isolate 909, Lung
Streptococcus pneumoniae [11] = assay: Antimicrobial activity against Streptococcus pneumoniae isolate 40 obtained from blood of patient; assay type: functional
Streptococcus pneumoniae [12] = assay: Antimicrobial activity against Streptococcus pneumoniae isolate k-585 obtained from bronchoalveolar lavage fluid of patient; assay type: functional; conditions: isolate k-585, Lung
Streptococcus pneumoniae [13] = assay: Antimicrobial activity against Streptococcus pneumoniae ATCC BAA-612; assay type: functional
Streptococcus pneumoniae [14] = assay: Antimicrobial activity against Streptococcus pneumoniae isolate k-421 obtained from ear of patient; assay type: functional
Streptococcus pneumoniae [15] = assay: Antimicrobial activity against Streptococcus pneumoniae isolate 4134 obtained from sputum of patient; assay type: functional
Streptococcus pneumoniae [16] = assay: Antimicrobial activity against Streptococcus pneumoniae isolate 657 obtained from sputum of patient; assay type: functional
Streptococcus pneumoniae [17] = assay: Antimicrobial activity against Streptococcus pneumoniae isolate 2907 obtained from sinusitis of patient; assay type: functional

Row | Activity [1] | Activity [2] | Activity [3] | Activity [4] | SMILES | MIC (Streptococcus pneumoniae [5]) | MIC (Streptococcus pneumoniae [6]) | MIC (Streptococcus pneumoniae [7]) | MIC (Streptococcus pneumoniae [8]) | MIC (Streptococcus pneumoniae [9]) | MIC (Streptococcus pneumoniae [10]) | MIC (Streptococcus pneumoniae [11]) | MIC (Streptococcus pneumoniae [12]) | MIC (Streptococcus pneumoniae [13]) | MIC (Streptococcus pneumoniae [14]) | MIC (Streptococcus pneumoniae [15]) | MIC (Streptococcus pneumoniae [16]) | MIC (Streptococcus pneumoniae [17])
1 | Active | inactive | inactive | inactive | Cc1cc(C)n2c1C=C1C=CC(CCC(=O)Nc3ccc(OCC(=O)N[C@@H]4C(=O)N5[C@@H]4SC(C)(C)[C@@H]5C(=O)O)cc3)=[N+]1[B-]2(F)F | – | – | – | – | – | – | – | – | – | – | – | – | –
2 | – | – | – | – | CC1(C)S[C@@H]2[C@H](NC(=O)[C@H](N)c3ccc(O)cc3)C(=O)N2[C@H]1C(=O)O [AMOXICILLIN] | 2 µg/mL (≈ 5.47 µM) | 2 µg/mL (≈ 5.47 µM) | 2 µg/mL (≈ 5.47 µM) | 16 µg/mL (≈ 43.8 µM) | 16 µg/mL (≈ 43.8 µM) | 8 µg/mL (≈ 21.9 µM) | 8 µg/mL (≈ 21.9 µM) | 4 µg/mL (≈ 10.9 µM) | 0.12 µg/mL (≈ 0.328 µM) | 2 µg/mL (≈ 5.47 µM) | 1 µg/mL (≈ 2.74 µM) | 0.06 µg/mL (≈ 0.164 µM) | 0.25 µg/mL (≈ 0.684 µM)
3 | – | – | – | – | CO/N=C(\C(=O)N[C@@H]1C(=O)N2C(C(=O)[O-])=C(C[N+]3(C)CCCC3)CS[C@H]12)c1csc(N)n1 [CEFEPIME] | 4 µg/mL (≈ 8.32 µM) | 2 µg/mL (≈ 4.16 µM) | 1 µg/mL (≈ 2.08 µM) | 8 µg/mL (≈ 16.6 µM) | 2 µg/mL (≈ 4.16 µM) | 1 µg/mL (≈ 2.08 µM) | 1 µg/mL (≈ 2.08 µM) | 1 µg/mL (≈ 2.08 µM) | 0.25 µg/mL (≈ 0.52 µM) | 1 µg/mL (≈ 2.08 µM) | 1 µg/mL (≈ 2.08 µM) | 0.06 µg/mL (≈ 0.125 µM) | 0.25 µg/mL (≈ 0.52 µM)
4 | – | – | – | – | CO/N=C(\C(=O)N[C@@H]1C(=O)N2C(C(=O)O)=C(COC(C)=O)CS[C@H]12)c1csc(N)n1 [CEFOTAXIME] | 4 µg/mL (≈ 8.78 µM) | 1 µg/mL (≈ 2.2 µM) | 4 µg/mL (≈ 8.78 µM) | 16 µg/mL (≈ 35.1 µM) | 8 µg/mL (≈ 17.6 µM) | 2 µg/mL (≈ 4.39 µM) | 4 µg/mL (≈ 8.78 µM) | 1 µg/mL (≈ 2.2 µM) | 0.06 µg/mL (≈ 0.132 µM) | 2 µg/mL (≈ 4.39 µM) | 0.5 µg/mL (≈ 1.1 µM) | 0.06 µg/mL (≈ 0.132 µM) | 0.25 µg/mL (≈ 0.549 µM)
5 | – | – | – | – | CO/N=C(\C(=O)N[C@@H]1C(=O)N2C(C(=O)O)=C(CSc3nc(=O)c(O)nn3C)CS[C@H]12)c1csc(N)n1 [CEFTRIAXONE] | 4 µg/mL (≈ 7.21 µM) | 0.5 µg/mL (≈ 0.902 µM) | 2 µg/mL (≈ 3.61 µM) | 4 µg/mL (≈ 7.21 µM) | 4 µg/mL (≈ 7.21 µM) | 1 µg/mL (≈ 1.8 µM) | 4 µg/mL (≈ 7.21 µM) | 0.25 µg/mL (≈ 0.451 µM) | 0.06 µg/mL (≈ 0.108 µM) | 1 µg/mL (≈ 1.8 µM) | 0.25 µg/mL (≈ 0.451 µM) | 0.06 µg/mL (≈ 0.108 µM) | 0.25 µg/mL (≈ 0.451 µM)
6 | – | – | – | – | CO/N=C(\C(=O)N[C@@H]1C(=O)N2C(C(=O)O)=C(COC(N)=O)CS[C@H]12)c1ccco1 [CEFUROXIME] | 8 µg/mL (≈ 18.9 µM) | 4 µg/mL (≈ 9.43 µM) | 16 µg/mL (≈ 37.7 µM) | > 32 µg/mL | > 32 µg/mL | 8 µg/mL (≈ 18.9 µM) | 32 µg/mL (≈ 75.4 µM) | 2 µg/mL (≈ 4.71 µM) | 0.12 µg/mL (≈ 0.283 µM) | 2 µg/mL (≈ 4.71 µM) | 2 µg/mL (≈ 4.71 µM) | 0.12 µg/mL (≈ 0.283 µM) | 0.25 µg/mL (≈ 0.589 µM)
7 | – | – | – | – | C[C@@H](O)[C@H]1C(=O)N2C(C(=O)O)=C(S[C@@H]3CN[C@H](C(=O)N(C)C)C3)[C@H](C)[C@H]12 [MEROPENEM] | 0.5 µg/mL (≈ 1.3 µM) | 0.5 µg/mL (≈ 1.3 µM) | 0.5 µg/mL (≈ 1.3 µM) | 0.5 µg/mL (≈ 1.3 µM) | 0.5 µg/mL (≈ 1.3 µM) | 0.25 µg/mL (≈ 0.652 µM) | 0.5 µg/mL (≈ 1.3 µM) | 0.25 µg/mL (≈ 0.652 µM) | 0.06 µg/mL (≈ 0.156 µM) | 0.25 µg/mL (≈ 0.652 µM) | 0.25 µg/mL (≈ 0.652 µM) | 0.06 µg/mL (≈ 0.156 µM) | 0.12 µg/mL (≈ 0.313 µM)
8 | – | – | – | – | CC1(C)S[C@@H]2[C@H](NC(=O)Cc3ccccc3)C(=O)N2[C@H]1C(=O)O [PENICILLIN G] | 8 µg/mL (≈ 23.9 µM) | 8 µg/mL (≈ 23.9 µM) | 4 µg/mL (≈ 12 µM) | 8 µg/mL (≈ 23.9 µM) | 8 µg/mL (≈ 23.9 µM) | 4 µg/mL (≈ 12 µM) | 8 µg/mL (≈ 23.9 µM) | 4 µg/mL (≈ 12 µM) | 0.12 µg/mL (≈ 0.359 µM) | 2 µg/mL (≈ 5.98 µM) | 2 µg/mL (≈ 5.98 µM) | 0.12 µg/mL (≈ 0.359 µM) | 0.5 µg/mL (≈ 1.5 µM)
